Results taken from ChEMBL document CHEMBL2311539, “3,6-Diamino-4-(2-halophenyl)-2-benzoylthieno[2,3-b]pyridine-5-carbonitriles are selective inhibitors of Plasmodium falciparum glycogen synthase kinase-3” (J Med Chem, 2013).
pEC50, pIC50: −log10 of the molar value.

How the values were obtained:
[1] = biological target: T1, Mitogen-activated protein kinase 15 (Homo sapiens) (UniProt Q8TD08); assay: Inhibition of ERK8 (unknown origin) at 10 uM
T1 sequence (whole entry): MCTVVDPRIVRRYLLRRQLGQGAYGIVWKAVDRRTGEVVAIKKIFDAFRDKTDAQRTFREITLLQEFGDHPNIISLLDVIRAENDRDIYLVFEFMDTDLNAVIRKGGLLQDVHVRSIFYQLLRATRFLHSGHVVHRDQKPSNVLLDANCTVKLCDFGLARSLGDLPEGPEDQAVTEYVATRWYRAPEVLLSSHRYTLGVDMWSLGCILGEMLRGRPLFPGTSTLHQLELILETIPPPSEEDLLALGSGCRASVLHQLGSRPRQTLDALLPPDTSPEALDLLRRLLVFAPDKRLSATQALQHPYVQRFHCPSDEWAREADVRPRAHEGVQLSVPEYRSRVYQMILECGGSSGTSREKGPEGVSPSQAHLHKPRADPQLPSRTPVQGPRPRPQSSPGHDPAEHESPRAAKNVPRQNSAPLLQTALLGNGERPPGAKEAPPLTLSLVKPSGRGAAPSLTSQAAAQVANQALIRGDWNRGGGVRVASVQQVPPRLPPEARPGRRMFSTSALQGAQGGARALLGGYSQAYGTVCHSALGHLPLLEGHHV
Method in brief: (§1)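 Dundee human kinase selectivity panel (77 kinases); test compound at 1 and 10 μM, percentage kinase inhibition recorded.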

[2] = biological target: MAP kinase-activated protein kinase 2 (Homo sapiens) (UniProt P49137); assay: Inhibition of MAPKAP-K2 (unknown origin) at 10 uM; method in brief: as §1
[3] = biological target: Tyrosine-protein kinase BTK (Homo sapiens) (UniProt Q06187); assay: Inhibition of BTK (unknown origin) at 10 uM; method in brief: as §1
[4] = Inhibition of Leishmania donovani GSK-3
[5] = biological target: Glycogen synthase kinase-3 (Sus scrofa, UniProt B2LUN4+I6LNT8); assay: Inhibition of pig GSK-3alpha/beta
Method in brief: (§2)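 Native affinity-purified porcine GSK-3 in the radiometric assay: 40 μM GS-1 peptide, 15 μM γ-33P-ATP, pH 7.5 Tris/MgCl2/EGTA/DTT/heparin/BSA buffer, 30 min at 30 °C, P81 filter binding and scintillation counting. IC50 from dose-response curves with triplicate points; top concentration 10 or 100 μM.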

[6] = Inhibition of Plasmodium falciparum recombinant GSK-3 by radiometric protein kinase assay
Method in brief: (§3)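 His6-tagged recombinant GSK-3 expressed in E. coli (TOP10/pBAD-Thio-TOPO for P. falciparum and T. gondii, arabinose-induced; BL21(DE3)-pRARE2/pET15 for C. parvum, IPTG at 15 °C), Ni-NTA purified. Assayed with 40 μM GS-1 phosphopeptide, 15 μM γ-33P-ATP in pH 7.5 Tris buffer with MgCl2, EGTA, DTT, heparin, BSA; 30 min, 30 °C; P81 paper, phosphoric acid washes, scintillation counting. DMSO controls; dose-response IC50, triplicate points.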

[7] = biological target: Calcium/calmodulin-dependent protein kinase type 1 (Homo sapiens) (UniProt Q14012); assay: Inhibition of CAMK1 (unknown origin) at 10 uM; method in brief: as §1
[8] = biological target: Mitogen-activated protein kinase 14 (Homo sapiens) (UniProt Q16539); assay: Inhibition of P38alpha MAPK (unknown origin) at 10 uM; method in brief: as §1
[9] = Inhibition of Toxoplasma gondii recombinant His6-tagged GSK-3 expressed in Escherichia coli using GS-1 peptide as substrate after 30 mins by scintillation counting analysis in presence of gamma-33P-ATP; format: cell-free; method in brief: as §3
[10] = Inhibition of Cryptosporidium parvum recombinant His6-tagged GSK-3 expressed in Escherichia coli using GS-1 peptide as substrate after 30 mins by scintillation counting analysis in presence of gamma-33P-ATP; method in brief: as §3
[11] = Inhibition of Trypanosoma cruzi GSK-3
[12] = biological target: Mitogen-activated protein kinase 11 (Homo sapiens) (UniProt Q15759); assay: Inhibition of P38beta MAPK (unknown origin) at 10 uM; method in brief: as §1
[13] = Inhibition of Plasmodium falciparum recombinant His6-tagged GSK-3 expressed in Escherichia coli using GS-1 peptide as substrate after 30 mins by scintillation counting analysis in presence of gamma-33P-ATP; method in brief: as §3
Plasmodium falciparum = assay: Antiplasmodial activity against Plasmodium falciparum after 72 hrs by luciferase reporter gene assay; format: functional, organism-based; conditions: 48 h, in the assay text read “48 hrs” for “72 hrs”
Method in brief: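 NF54:LUC P. falciparum erythrocytic stages (luciferase under hrp2 promoter) at 3% parasitemia, 25% hematocrit; compounds in RPMI-1640 with 1% DMSO, triplicate wells; untreated, DMSO-only and non-luciferase NF54 blank wells. […] Bright-Glo lysis, luminescence read.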

[14] = biological target: Dual specificity mitogen-activated protein kinase kinase 1 (Homo sapiens) (UniProt Q02750); assay: Inhibition of MKK1 (unknown origin) at 10 uM; method in brief: as §1
[15] = biological target: RAC-alpha serine/threonine-protein kinase (Homo sapiens) (UniProt P31749); assay: Inhibition of PKB alpha (unknown origin) at 10 uM; method in brief: as §1
[16] = biological target: Serine/threonine-protein kinase Chk2 (Homo sapiens) (UniProt O96017); assay: Inhibition of CHK2 (unknown origin) at 10 uM; method in brief: as §1
[17] = biological target: Serine/threonine-protein kinase PAK 4 (Homo sapiens) (UniProt O96013); assay: Inhibition of PAK4 (unknown origin) at 10 uM; method in brief: as §1
[18] = Inhibition of Trypanosoma brucei GSK-3
[19] = biological target: T2, Serine/threonine-protein kinase BRSK2 (Homo sapiens) (UniProt Q8IWQ3); assay: Inhibition of BRSK2 (unknown origin) at 10 uM; method in brief: as §1
T2 sequence (whole entry): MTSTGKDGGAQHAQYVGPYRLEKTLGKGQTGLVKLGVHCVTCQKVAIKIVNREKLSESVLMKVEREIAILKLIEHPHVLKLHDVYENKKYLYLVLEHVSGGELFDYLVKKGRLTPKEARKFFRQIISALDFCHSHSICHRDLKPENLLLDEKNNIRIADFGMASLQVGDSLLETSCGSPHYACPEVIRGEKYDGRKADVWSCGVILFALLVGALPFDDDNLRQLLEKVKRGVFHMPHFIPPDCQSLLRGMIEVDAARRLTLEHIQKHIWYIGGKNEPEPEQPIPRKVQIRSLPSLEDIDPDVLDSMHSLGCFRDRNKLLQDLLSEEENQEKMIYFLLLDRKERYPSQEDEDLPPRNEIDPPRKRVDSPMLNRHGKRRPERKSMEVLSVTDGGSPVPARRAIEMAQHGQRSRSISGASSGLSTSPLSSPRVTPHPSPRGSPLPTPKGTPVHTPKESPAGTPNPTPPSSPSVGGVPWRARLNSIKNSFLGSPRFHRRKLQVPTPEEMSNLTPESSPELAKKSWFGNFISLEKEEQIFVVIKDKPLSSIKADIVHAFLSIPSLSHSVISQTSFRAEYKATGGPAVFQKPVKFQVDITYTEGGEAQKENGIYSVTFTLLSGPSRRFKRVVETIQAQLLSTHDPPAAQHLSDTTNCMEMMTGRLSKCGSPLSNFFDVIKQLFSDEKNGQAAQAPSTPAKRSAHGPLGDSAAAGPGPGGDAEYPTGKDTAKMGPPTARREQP

[20] = Inhibition of pig GSK-3 by radiometric protein kinase assay; parameters: species or system Sus scrofa; method in brief: as §2

Chain of Serine/threonine-protein kinase PAK 4 (Homo sapiens) (O96013 whole entry, looked up): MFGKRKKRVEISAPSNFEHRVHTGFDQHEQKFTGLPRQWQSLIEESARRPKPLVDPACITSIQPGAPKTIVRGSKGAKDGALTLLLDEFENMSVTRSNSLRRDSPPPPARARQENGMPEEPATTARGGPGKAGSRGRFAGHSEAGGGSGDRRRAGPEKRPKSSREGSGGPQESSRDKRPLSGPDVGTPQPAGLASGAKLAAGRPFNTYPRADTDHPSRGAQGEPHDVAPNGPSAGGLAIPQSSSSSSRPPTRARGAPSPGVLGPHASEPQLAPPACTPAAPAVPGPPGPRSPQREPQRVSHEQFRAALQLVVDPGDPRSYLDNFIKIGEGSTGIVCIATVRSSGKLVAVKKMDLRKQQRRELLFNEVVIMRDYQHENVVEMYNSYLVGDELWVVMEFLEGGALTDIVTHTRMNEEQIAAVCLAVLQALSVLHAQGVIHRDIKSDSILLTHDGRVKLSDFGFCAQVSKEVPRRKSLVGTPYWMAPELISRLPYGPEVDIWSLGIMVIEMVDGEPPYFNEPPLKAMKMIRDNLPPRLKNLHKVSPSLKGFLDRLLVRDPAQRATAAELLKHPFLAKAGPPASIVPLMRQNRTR
Chain of Serine/threonine-protein kinase Chk2 (Homo sapiens) (O96017 whole entry): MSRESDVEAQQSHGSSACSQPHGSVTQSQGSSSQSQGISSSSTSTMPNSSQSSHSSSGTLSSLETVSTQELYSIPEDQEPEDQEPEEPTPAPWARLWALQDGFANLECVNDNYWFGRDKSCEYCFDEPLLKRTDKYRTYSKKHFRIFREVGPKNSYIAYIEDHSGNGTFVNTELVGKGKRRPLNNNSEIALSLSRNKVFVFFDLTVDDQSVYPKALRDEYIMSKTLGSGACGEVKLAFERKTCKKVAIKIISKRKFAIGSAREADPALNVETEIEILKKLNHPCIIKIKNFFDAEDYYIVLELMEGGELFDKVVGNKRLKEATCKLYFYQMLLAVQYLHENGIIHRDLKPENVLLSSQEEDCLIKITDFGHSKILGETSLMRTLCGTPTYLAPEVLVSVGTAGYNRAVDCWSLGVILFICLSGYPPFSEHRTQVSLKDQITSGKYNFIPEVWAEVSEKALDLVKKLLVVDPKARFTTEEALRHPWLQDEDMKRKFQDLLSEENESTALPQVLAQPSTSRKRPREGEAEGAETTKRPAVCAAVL
Chain of Mitogen-activated protein kinase 14 (Homo sapiens) (Q16539 whole entry): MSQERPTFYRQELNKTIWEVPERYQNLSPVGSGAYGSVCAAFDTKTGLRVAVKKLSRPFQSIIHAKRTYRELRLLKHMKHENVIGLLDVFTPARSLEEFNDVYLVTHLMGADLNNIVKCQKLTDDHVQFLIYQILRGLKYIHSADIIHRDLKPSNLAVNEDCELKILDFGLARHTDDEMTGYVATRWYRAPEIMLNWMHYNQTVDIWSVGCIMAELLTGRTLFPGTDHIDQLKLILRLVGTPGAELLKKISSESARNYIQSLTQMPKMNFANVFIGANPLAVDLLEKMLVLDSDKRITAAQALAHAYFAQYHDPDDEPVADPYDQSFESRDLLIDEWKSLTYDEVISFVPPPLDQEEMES
Chain of Tyrosine-protein kinase BTK (Homo sapiens) (Q06187 whole entry): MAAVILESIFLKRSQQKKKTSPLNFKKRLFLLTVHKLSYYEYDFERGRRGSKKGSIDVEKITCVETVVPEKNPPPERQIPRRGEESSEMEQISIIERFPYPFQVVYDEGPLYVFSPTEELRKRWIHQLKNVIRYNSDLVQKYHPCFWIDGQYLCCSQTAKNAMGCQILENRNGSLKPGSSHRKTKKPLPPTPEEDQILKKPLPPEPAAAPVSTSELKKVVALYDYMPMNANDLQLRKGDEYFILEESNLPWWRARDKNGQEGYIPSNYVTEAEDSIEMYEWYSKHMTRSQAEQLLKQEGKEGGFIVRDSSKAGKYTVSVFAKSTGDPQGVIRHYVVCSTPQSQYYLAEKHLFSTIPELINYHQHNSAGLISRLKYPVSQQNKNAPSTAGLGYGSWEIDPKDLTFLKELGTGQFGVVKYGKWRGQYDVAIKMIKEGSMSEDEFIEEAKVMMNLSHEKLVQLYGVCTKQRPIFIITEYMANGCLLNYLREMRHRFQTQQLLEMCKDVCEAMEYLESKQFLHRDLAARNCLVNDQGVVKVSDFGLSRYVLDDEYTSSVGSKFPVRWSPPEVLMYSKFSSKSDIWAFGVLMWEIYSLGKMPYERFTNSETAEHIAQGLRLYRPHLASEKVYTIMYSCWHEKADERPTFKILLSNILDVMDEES
Chain of MAP kinase-activated protein kinase 2 (Homo sapiens) (P49137 whole entry, looked up): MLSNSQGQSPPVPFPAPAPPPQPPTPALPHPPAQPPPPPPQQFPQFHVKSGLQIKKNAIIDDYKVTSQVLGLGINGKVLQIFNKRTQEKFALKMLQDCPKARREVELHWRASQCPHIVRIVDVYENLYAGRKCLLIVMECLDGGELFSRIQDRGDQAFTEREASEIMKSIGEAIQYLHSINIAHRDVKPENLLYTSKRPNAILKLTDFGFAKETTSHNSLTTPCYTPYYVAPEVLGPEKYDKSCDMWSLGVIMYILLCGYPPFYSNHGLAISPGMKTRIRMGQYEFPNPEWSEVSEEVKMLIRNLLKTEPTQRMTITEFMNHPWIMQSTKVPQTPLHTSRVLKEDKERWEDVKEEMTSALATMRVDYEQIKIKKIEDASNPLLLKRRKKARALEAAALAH
Chain of Calcium/calmodulin-dependent protein kinase type 1 (Homo sapiens) (Q14012 whole entry, looked up): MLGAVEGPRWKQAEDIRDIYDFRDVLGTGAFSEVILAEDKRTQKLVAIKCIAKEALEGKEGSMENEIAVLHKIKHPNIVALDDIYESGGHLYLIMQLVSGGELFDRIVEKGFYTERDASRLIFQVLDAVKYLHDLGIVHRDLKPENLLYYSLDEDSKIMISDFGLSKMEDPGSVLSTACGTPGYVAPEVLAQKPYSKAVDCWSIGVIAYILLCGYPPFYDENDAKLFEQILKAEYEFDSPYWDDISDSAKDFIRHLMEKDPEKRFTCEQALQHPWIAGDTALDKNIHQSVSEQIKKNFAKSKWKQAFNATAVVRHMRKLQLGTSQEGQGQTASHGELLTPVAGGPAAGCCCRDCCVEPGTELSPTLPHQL
Chain of Mitogen-activated protein kinase 11 (Homo sapiens) (Q15759 whole entry): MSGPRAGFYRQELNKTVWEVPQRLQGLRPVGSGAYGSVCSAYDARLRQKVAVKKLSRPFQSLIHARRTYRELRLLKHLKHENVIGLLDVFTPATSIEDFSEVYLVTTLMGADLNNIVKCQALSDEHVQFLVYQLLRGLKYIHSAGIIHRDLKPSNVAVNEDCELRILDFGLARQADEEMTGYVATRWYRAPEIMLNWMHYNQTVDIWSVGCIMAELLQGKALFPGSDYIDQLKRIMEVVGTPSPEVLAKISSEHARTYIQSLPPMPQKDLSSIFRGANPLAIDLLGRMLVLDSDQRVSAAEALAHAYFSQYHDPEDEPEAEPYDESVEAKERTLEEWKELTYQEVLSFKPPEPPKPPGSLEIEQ
Chain of Dual specificity mitogen-activated protein kinase kinase 1 (Homo sapiens) (Q02750 whole entry): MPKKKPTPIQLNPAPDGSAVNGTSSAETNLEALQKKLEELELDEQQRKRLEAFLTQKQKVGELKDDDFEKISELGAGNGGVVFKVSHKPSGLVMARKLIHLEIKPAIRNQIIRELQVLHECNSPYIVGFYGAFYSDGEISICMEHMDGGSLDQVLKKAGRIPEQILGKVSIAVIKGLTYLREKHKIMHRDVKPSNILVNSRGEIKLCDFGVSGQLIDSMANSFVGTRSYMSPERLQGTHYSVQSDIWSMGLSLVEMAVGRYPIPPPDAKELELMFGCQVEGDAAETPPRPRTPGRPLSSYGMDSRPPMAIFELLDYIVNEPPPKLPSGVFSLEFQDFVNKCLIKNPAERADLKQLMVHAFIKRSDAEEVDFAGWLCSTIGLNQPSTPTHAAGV
Chain of RAC-alpha serine/threonine-protein kinase (Homo sapiens) (P31749 whole entry): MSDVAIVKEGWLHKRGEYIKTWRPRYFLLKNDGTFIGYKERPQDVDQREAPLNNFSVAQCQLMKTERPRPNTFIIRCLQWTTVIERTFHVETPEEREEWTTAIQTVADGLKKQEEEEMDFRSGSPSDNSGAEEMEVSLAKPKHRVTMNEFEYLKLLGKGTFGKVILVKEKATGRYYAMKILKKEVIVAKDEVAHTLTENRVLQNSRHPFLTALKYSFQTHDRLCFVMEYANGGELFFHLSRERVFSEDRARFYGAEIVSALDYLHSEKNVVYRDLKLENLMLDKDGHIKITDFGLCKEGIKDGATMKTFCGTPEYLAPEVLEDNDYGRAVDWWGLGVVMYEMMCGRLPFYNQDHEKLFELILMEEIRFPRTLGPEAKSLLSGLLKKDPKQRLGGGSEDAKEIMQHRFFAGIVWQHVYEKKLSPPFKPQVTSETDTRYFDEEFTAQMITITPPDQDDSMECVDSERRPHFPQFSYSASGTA

inhibition [2]: > 50% | inhibition [3]: > 50% | pIC50 [4]: 4.14 | IC50 [5]: > 10 µM | pIC50 [6]: 6.32 | inhibition [7]: > 50% | inhibition [8]: > 50% | pIC50 [10]: < 4.00 | inhibition [12]: > 50% | pIC50 [13]: 6.32 | pEC50 (Plasmodium falciparum): 5.26 | inhibition [14]: > 50% | inhibition [15]: > 80% | inhibition [16]: > 50% | inhibition [17]: > 50% | inhibition [19]: > 50% | pIC50 [20]: < 5.00
SMILES: N#Cc1c(N)nc2sc(C(=O)c3cccc(Cl)c3)c(N)c2c1-c1ccccc1Cl
inhibition [1]: > 50% | pIC50 [9]: < 4.00 | pIC50 [11]: < 4.00 | pIC50 [18]: < 4.00
